# Data from ChEMBL document CHEMBL4689842, “EUbOPEN Chemogenomics Library wave 1” (2021).
# Several values for one entry are separate records, joined by “and”; a condition that tells them apart may be missing. Equal entries are not always repeated.
# Test system: HEK-293T
# Test: Multiplex assay against HEK293T;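 on Population Tubulin-Different-Phenotype (%): share of the cells with healthy nuclei that show this phenotype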
# Type: toxicity, cell-based
# Details: human
# Method in brief: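 Live cells were stained at seeding with Hoechst33342, BioTracker Green Microtubule Cytoskeleton Dye, MitoTracker Red and Annexin V Alexa Fluor 680. Following compound addition, they were imaged on a CQ1 microscope at 37°C and 5% CO2 and gated by CellPathfinder machine learning into Hoechst high-intensity objects or normal cells, with normal cells split into healthy, pyknosed or fragmented nuclei and pyknosed cells into mitotic or apoptotic. Tubulin, mitochondrial-mass and membrane-permeability phenotypes are per cents of healthy-nucleus cells.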
# [1] = 12 h, 1 µM, compound concentration 1 uM, replicate 1
# [2] = 12 h, 1 µM, compound concentration 1 uM, replicate 2
# [3] = 12 h, 10 µM, compound concentration 10 uM, replicate 1
# [4] = 12 h, 10 µM, compound concentration 10 uM, replicate 2
# [5] = 24 h, 1 µM, compound concentration 1 uM, replicate 1
# [6] = 24 h, 1 µM, compound concentration 1 uM, replicate 2
# [7] = 24 h, 10 µM, compound concentration 10 uM, replicate 1
# [8] = 24 h, 10 µM, compound concentration 10 uM, replicate 2
# [9] = 48 h, 10 µM, compound concentration 10 uM, replicate 1
# [10] = 48 h, 10 µM, compound concentration 10 uM, replicate 2
compound,measurement,setting,value
Cc1c(Nc2ccc(S(=O)(=O)N3CCN(C)CC3)cc2F)nc2ccc(-c3cnn(C4CC4)c3)cn2c1=O,Population Apoptotic (%),[1],19%
same,Population Fragmented Nuclei (%),[1],13%
same,Population Healthy Nuclei (%),[1],67%
same,Population Hoechst High Intensity Objects (%),[1],9%
same,Population Membrane Permeable-Phenotype (%),[1],4%
same,Population Mitochondria Different-Phenotype (%),[1],6%
same,Population Mitotic Cells (%),[1],80%
same,Population Normal (%),[1],90%
same,Population Pyknosed Nuclei (%),[1],18%
same,Population Tubulin-Different-Phenotype (%),[1],6%
same,Total Cell Count,[1],755
same,Population Apoptotic (%),[2],10%
same,Population Fragmented Nuclei (%),[2],7%
same,Population Healthy Nuclei (%),[2],87%
same,Population Hoechst High Intensity Objects (%),[2],2%
same,Population Membrane Permeable-Phenotype (%),[2],2%
same,Population Mitochondria Different-Phenotype (%),[2],9%
same,Population Mitotic Cells (%),[2],89%
same,Population Normal (%),[2],97%
same,Population Pyknosed Nuclei (%),[2],4%
same,Population Tubulin-Different-Phenotype (%),[2],10%
same,Total Cell Count,[2],1860
same,Population Apoptotic (%),[3],43% and 17%
same,Population Fragmented Nuclei (%),[3],44% and 17%
same,Population Healthy Nuclei (%),[3],37% and 61%
same,Population Hoechst High Intensity Objects (%),[3],45% and 18%
same,Population Membrane Permeable-Phenotype (%),[3],2% and 7%
same,Population Mitotic Cells (%),[3],56% and 82%
same,Population Normal (%),[3],54% and 81%
same,Population Pyknosed Nuclei (%),[3],18% and 20%
same,Population Tubulin-Different-Phenotype (%),[3],40% and 15%
same,Total Cell Count,[3],1012 and 786
same,Population Apoptotic (%),[4],16% and 6%
same,Population Fragmented Nuclei (%),[4],14% and 9%
same,Population Healthy Nuclei (%),[4],32% and 84%
same,Population Hoechst High Intensity Objects (%),[4],22% and 9%
same,Population Membrane Permeable-Phenotype (%),[4],4% and 8%
same,Population Mitotic Cells (%),[4],83% and 93%
same,Population Normal (%),[4],77% and 90%
same,Population Tubulin-Different-Phenotype (%),[4],64% and 33%
same,Population Apoptotic (%),[5],15%
same,Population Fragmented Nuclei (%),[5],11%
same,Population Healthy Nuclei (%),[5],77%
same,Population Hoechst High Intensity Objects (%),[5],5%
same,Population Membrane Permeable-Phenotype (%),[5],8%
same,Population Mitochondria Different-Phenotype (%),[5],4%
same,Population Mitotic Cells (%),[5],84%
same,Population Normal (%),[5],94%
same,Population Pyknosed Nuclei (%),[5],10%
same,Population Tubulin-Different-Phenotype (%),[5],10%
same,Total Cell Count,[5],923
same,Population Apoptotic (%),[6],1%
same,Population Fragmented Nuclei (%),[6],23%
same,Population Healthy Nuclei (%),[6],74%
same,Population Hoechst High Intensity Objects (%),[6],2%
same,Population Membrane Permeable-Phenotype (%),[6],7%
same,Population Mitochondria Different-Phenotype (%),[6],2%
same,Population Mitotic Cells (%),[6],98%
same,Population Normal (%),[6],97%
same,Population Pyknosed Nuclei (%),[6],1%
same,Population Tubulin-Different-Phenotype (%),[6],14%
same,Total Cell Count,[6],3127
same,Population Apoptotic (%),[7],41%
same,Population Healthy Nuclei (%),[7],39% and 75%
same,Population Membrane Permeable-Phenotype (%),[7],8%
same,Population Mitotic Cells (%),[7],58% and 76%
same,Population Normal (%),[7],56% and 86%
same,Population Pyknosed Nuclei (%),[7],16% and 12%
same,Population Tubulin-Different-Phenotype (%),[7],51% and 32%
same,Total Cell Count,[7],1052 and 818
same,Population Fragmented Nuclei (%),[8],11% and 14%
same,Population Healthy Nuclei (%),[8],42% and 80%
same,Population Mitotic Cells (%),[8],77% and 93%
same,Population Normal (%),[8],75% and 92%
same,Population Tubulin-Different-Phenotype (%),[8],64% and 49%
same,Population Apoptotic (%),[9],44%
same,Population Fragmented Nuclei (%),[9],37%
same,Population Healthy Nuclei (%),[9],47%
same,Population Hoechst High Intensity Objects (%),[9],40%
same,Population Membrane Permeable-Phenotype (%),[9],5%
same,Population Mitochondria Different-Phenotype (%),[9],35%
same,Population Mitotic Cells (%),[9],55%
same,Population Normal (%),[9],59%
same,Population Pyknosed Nuclei (%),[9],14%
same,Population Tubulin-Different-Phenotype (%),[9],58%
same,Total Cell Count,[9],1023
same,Population Apoptotic (%),[10],26%
same,Population Fragmented Nuclei (%),[10],12%
same,Population Healthy Nuclei (%),[10],61%
same,Population Hoechst High Intensity Objects (%),[10],19%
same,Population Membrane Permeable-Phenotype (%),[10],12%
same,Population Mitotic Cells (%),[10],73%
same,Population Normal (%),[10],80%
same,Population Pyknosed Nuclei (%),[10],25%
same,Population Tubulin-Different-Phenotype (%),[10],69%
same,Total Cell Count,[10],372
